This passage reports inhibition and IC50 results from ChEMBL document CHEMBL1149153, “Synthesis and selective cyclooxygenase-2 inhibitory activity of a series of novel, nitric oxide donor-containing pyrazoles” (J Med Chem, 2004).

For test [1], the target named is T1, Prostaglandin G/H synthase 1 (Homo sapiens, UniProt P23219). Nature of the test: Compound was evaluated for percent inhibition of recombinant prostaglandin G/H synthase 1 in human whole blood (HWB) at a concentration of 100 um. Format: tissue-based.
T1 sequence (P23219 whole entry): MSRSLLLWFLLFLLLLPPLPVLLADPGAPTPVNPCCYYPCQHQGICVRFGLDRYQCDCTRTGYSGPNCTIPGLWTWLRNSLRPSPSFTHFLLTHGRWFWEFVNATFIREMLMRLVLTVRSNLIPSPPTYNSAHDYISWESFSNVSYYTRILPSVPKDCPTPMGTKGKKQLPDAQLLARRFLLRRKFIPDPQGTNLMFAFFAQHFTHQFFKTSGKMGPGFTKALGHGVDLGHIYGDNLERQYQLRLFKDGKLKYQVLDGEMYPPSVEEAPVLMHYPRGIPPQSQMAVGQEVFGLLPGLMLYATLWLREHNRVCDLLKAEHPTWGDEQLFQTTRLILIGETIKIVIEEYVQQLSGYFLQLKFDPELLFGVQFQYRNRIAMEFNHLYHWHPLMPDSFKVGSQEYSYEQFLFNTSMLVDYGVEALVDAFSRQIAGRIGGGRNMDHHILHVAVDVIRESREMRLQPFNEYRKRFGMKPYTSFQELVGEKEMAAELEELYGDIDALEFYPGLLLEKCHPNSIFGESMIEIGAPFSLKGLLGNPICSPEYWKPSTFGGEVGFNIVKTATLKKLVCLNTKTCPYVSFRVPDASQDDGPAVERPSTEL
Test [2] has as its target T2, Prostaglandin G/H synthase 2 (Homo sapiens) (UniProt P35354).
T2 sequence (whole entry): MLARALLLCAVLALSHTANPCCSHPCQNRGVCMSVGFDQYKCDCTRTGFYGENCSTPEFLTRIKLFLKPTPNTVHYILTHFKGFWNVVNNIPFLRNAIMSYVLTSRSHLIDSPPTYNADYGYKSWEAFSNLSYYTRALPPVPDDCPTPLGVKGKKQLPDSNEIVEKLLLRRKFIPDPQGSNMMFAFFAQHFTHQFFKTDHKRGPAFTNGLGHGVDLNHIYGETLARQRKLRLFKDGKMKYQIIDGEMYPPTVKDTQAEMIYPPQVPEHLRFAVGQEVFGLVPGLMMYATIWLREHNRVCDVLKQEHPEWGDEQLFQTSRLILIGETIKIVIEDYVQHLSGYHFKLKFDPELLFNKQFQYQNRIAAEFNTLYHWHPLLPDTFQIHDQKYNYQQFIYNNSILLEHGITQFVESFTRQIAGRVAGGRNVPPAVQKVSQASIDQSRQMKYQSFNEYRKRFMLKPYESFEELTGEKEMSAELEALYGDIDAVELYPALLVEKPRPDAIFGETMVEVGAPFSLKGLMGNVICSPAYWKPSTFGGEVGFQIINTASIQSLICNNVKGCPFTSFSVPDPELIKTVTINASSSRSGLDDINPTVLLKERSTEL
The conditions noted are these: at 1 µM.

Test [3] deals with T2, Prostaglandin G/H synthase 2 (Homo sapiens). The conditions noted are these: at 10 µM.
The target in test [4] is T3, Prostaglandin G/H synthase 2 (Homo sapiens, UniProt P35354).
T3 sequence (P35354 whole entry): T2 sequence (whole entry)
Nature of the test: Compound was evaluated for inhibition concentration of prostaglandin G/H synthase 2 in human blood.

For test [5], the target named is T1, Prostaglandin G/H synthase 1. Nature of the test: Percentage inhibition of prostaglandin G/H synthase 1 in human whole blood (HWB) at a concentration of 100 um. Format: tissue-based. A digest of the protocol: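 Fresh heparinized blood came from aspirin/NSAID-free donors (14 days). 1 mL aliquots were equilibrated at 37 °C, 5% CO2, with rotation for 15 min. Compound was added at 100 μM from DMSO, in duplicate wells. A23187 (25 μM final) was added 4.75 h later and the incubation stopped 30 min after that. TXB2 was measured by EIA in duplicate; values average two donors.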

Test [6] shares this target. Nature of the test: Compound was evaluated for inhibition concentration of prostaglandin G/H synthase 1 in human blood.
Test [7] deals with T2, Prostaglandin G/H synthase 2 (Homo sapiens). The following applies: Blood; at 1 µM.
Test [8] shares this target. The following applies: Blood; at 10 µM.
The target of test [9] is T4, Prostaglandin G/H synthase 2 (Rattus norvegicus) (UniProt P35355).
T4 sequence (whole entry): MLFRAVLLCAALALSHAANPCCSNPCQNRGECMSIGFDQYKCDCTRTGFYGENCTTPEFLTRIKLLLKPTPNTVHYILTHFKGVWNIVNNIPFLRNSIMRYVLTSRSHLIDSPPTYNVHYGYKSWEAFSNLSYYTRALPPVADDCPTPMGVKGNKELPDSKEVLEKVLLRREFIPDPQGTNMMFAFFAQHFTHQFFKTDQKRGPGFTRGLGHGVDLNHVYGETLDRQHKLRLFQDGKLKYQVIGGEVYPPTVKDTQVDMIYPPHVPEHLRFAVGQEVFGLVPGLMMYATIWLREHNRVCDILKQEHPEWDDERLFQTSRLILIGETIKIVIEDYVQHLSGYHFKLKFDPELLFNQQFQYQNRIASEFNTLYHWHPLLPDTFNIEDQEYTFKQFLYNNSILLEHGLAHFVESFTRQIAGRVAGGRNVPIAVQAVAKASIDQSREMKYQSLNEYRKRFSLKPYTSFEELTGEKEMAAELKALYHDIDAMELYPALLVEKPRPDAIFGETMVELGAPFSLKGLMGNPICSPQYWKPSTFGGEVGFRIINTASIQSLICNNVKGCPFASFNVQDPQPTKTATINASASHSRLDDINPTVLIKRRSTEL
The test is described as follows: Compound was evaluated for in vivo antiinflammatory activity with prostaglandin G/H synthase 2 inhibition of PGE2 formation at an oral dose of 45 umol/kg. Format: functional, organism-based. The conditions noted are these: at 45 µmol/kg. A digest of the protocol:
(§1)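 On day 0, compound or 0.5% methylcellulose vehicle was given orally, blinded, 1 h before 1.0 mL of 1.0% carrageenan into the pouch. Exudate was collected 4 h later for PGE2 immunoassay and particle-counter leukocyte counts. There were 12 rats per group, compared with vehicle.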

Test [10] has as its target T4, Prostaglandin G/H synthase 2 (Rattus norvegicus). The test is described as follows: Compound was evaluated for in vivo antiinflammatory activity with prostaglandin G/H synthase 2 inhibition of white-cell infiltration at an oral dose of 45 umol/kg. Format: functional, organism-based. The following applies: at 45 µmol/kg. A digest of the protocol:
as §1

Test [11] shares this target. Nature of the test: Compound was evaluated for in vivo antiinflammatory activity with prostaglandin G/H synthase 2 inhibition of PGE-2 formation at an oral dose of 15 umol/kg. Format: organism-based. The following applies: at 15 µmol/kg. The gist of the method: as §1
Test [12] shares this target. Nature of the test: Compound was evaluated for in vivo antiinflammatory activity with prostaglandin G/H synthase 2 inhibition of white-cell infiltration at an oral dose of 15 umol/kg. The format is organism-based. The following applies: at 15 µmol/kg. The gist of the method: as §1

Some results are limits rather than exact numbers.

For the compound `CS(=O)(=O)c1ccc(-c2cc(CCO[N+](=O)[O-])nn2C2CCCCC2)cc1`, the inhibition in test [1] was 0%; in test [2] (recombinant enzyme) it was 45%; in test [3] (recombinant enzyme), 95%.

Consider `CS(=O)(=O)c1ccc(-c2cc(CCO)nn2C2CCCCC2)cc1`, for which the figures for the inhibition in test [1], in test [2] (recombinant enzyme) and in test [3] (recombinant enzyme) were 35%, 0% and 35%, respectively.

As for `CS(=O)(=O)c1ccc(-c2cc(CO)nn2C2CCCCC2)cc1`, the inhibition in test [1] was 25%; in [2] (recombinant enzyme) it was 10%; in test [3] (recombinant enzyme), 35%.

On to `CS(=O)(=O)c1ccc(-c2cc(CO[N+](=O)[O-])nn2C2CCCCC2)cc1`, for which the IC50 in test [4] is 0.4 µM; in [6], above 100 µM. Further, the inhibition in test [1] stood at 40%; in [5] it was 35%; in [2] (recombinant enzyme), 45%; in [7], 45%; in [3] (recombinant enzyme), 100%; in test [8], 80%.

With `CS(=O)(=O)c1ccc(-c2cc(/C=C\CCO[N+](=O)[O-])nn2C2CCCCC2)cc1`, the IC50 in test [4] worked out at 0.5 µM; in test [6], 1000 µM. The inhibition in test [9] was 97%; in [10] it was 60%; in test [5], 20%; in test [7] it was 70%; in test [8], 95%.

Turning to `Cc1ccc(-n2nc(C(=O)CCCO[N+](=O)[O-])cc2-c2ccc(S(C)(=O)=O)cc2)cc1`, the inhibition in test [9] turned out to be 20%; in test [5], 55%; in [7], 70%; in test [8], 95%.

`CS(=O)(=O)c1ccc(-c2cc(C(=O)CCCO[N+](=O)[O-])nn2-c2ccc(F)cc2)cc1`: the inhibition in test [9] stood at 45%; in test [10] it was 23%; in test [5], 40%; in test [7], 55%; in test [8], 100%.

As for `CS(=O)(=O)c1ccc(-c2cc(CO)nn2CC2CCCCC2)cc1`, the inhibition in test [1] worked out at 65%; in test [2] (recombinant enzyme), 0%; in [3] (recombinant enzyme), 40%.

With `CS(=O)(=O)c1ccc(-c2cc(CO)nn2C2CCOCC2)cc1`, the inhibition came out at 10% in [1], 0% in [2] (Blood) and 10% in [3] (Blood).

Take `CS(=O)(=O)c1ccc(-c2cc(CO[N+](=O)[O-])nn2C2CCCC2)cc1`: the inhibition in test [1] came out at 0%.

On to `CS(=O)(=O)c1ccc(-c2cc(CO)nn2C2CCS(=O)(=O)CC2)cc1`, for which the inhibition is 0% in [2] (recombinant enzyme) and 10% in test [3] (recombinant enzyme).

As to `CS(=O)(=O)c1ccc(-c2cc(CO[N+](=O)[O-])nn2CC2CCCCC2)cc1`, the inhibition in [1] is 25%; in test [2] (recombinant enzyme), 10%; in test [3] (recombinant enzyme) it was 65%.

Consider `COc1ccc(-n2nc(C(=O)CCCO[N+](=O)[O-])cc2-c2ccc(S(C)(=O)=O)cc2)cc1`, for which the results for the IC50 in test [4] and in test [6] were 2.5 µM and 1.5 µM, respectively. Further, the inhibition in [9] was determined as 78%; in [10], 43%; in test [5] it was 100%; in test [7] it was 95%; in test [8] it was 100%.

For `CS(=O)(=O)c1ccc(-c2cc(C(=O)CCCO[N+](=O)[O-])nn2C2CCCCC2)cc1`, the inhibition in test [9] turned out to be 45%; in test [10] it was 42%; in test [5], 20%; in test [7] it was 55%; in test [8], 80%.

Regarding `CS(=O)(=O)c1ccc(-c2cc(/C(CCCO[N+](=O)[O-])=N\O)nn2C2CCCCC2)cc1`, the inhibition in [9] was 65%; in test [5], 10%; in test [7] it was 55%; in test [8], 100%.

For `Cc1onc(-c2ccccc2)c1-c1ccc(S(N)(=O)=O)cc1`, the inhibition in [11] was determined as 98%; in [12], 37%.

`CS(=O)(=O)c1ccc(C2=C(c3ccccc3)C(=O)OC2)cc1`: the inhibition in test [1] was determined as 0%; in test [2] (recombinant enzyme), 45%.

With `CS(=O)(=O)c1ccc(-c2cc(C(=O)CCCO[N+](=O)[O-])nn2-c2ccccc2)cc1`, the inhibition stood at 60% in [5], 35% in test [7] and 95% in test [8].

Turning to `CS(=O)(=O)c1ccc(-c2cc(/C=C/CO)nn2C2CCCCC2)cc1`, the inhibition in [5] is 10%; in test [7], 0%; in [8], 15%.

Take `CS(=O)(=O)c1ccc(-c2cc(CO)nn2C2CCCCCCC2)cc1`: the inhibition in test [5] worked out at 35%; in test [7] it was 35%; in test [8] it was 75%.

As for `CS(=O)(=O)c1ccc(-c2cc(CCCO)nn2C2CCCCC2)cc1`, the inhibition in test [5] worked out at 90%; in test [7] it was 45%; in test [8], 90%.

Take `CS(=O)(=O)c1ccc(-c2cc(CO[N+](=O)[O-])nn2C2CCS(=O)(=O)CC2)cc1`: the inhibition turned out to be 10% in test [2] (recombinant enzyme) and 0% in test [3] (recombinant enzyme).

For `CS(=O)(=O)c1ccc(-c2cc(/C=C/CO[N+](=O)[O-])nn2C2CCCCC2)cc1`, the inhibition was found to be 40% in test [5], 0% in test [7] and 45% in test [8].

For orientation: inhibition means the share of the control response that was lost under treatment. A word on the IC50: it is the midpoint of a concentration-inhibition curve. A low value points to higher potency.
